Results taken from ChEMBL document CHEMBL1921722, “In vitro and in vivo evaluation of select kahalalide F analogs with antitumor and antifungal activities” (Bioorg Med Chem, 2011).
The source made the active and inactive calls. No cut-off for these calls is given here.

Legend:
[1] = tested on: SR; test: Cytotoxicity against human SR cells assessed as cell growth at 80 nM by sulforhodamine B assay relative to control; assay type: functional; details: read-out: Activity
[2] = tested on: CCRF-CEM; test: Cytotoxicity against human CCRF-CEM cells assessed as cell growth at 8 uM by sulforhodamine B assay relative to control; assay type: functional; details: read-out: Activity
[3] = tested on: CCRF-CEM; test: Cytotoxicity against human CCRF-CEM cells assessed as cell growth at 80 uM by sulforhodamine B assay relative to control; assay type: functional; details: read-out: Activity
[4] = tested on: SR; test: Cytotoxicity against human SR cells assessed as cell growth at 80 uM by sulforhodamine B assay relative to control; assay type: functional; details: read-out: Activity
[5] = tested on: NCI-H322M; test: Cytotoxicity against human NCI-H322M cells assessed as cell growth at 8 uM by sulforhodamine B assay relative to control; assay type: functional; details: read-out: Activity
[6] = tested on: U-251; test: Cytotoxicity against human U251 cells assessed as cell growth at 80 nM by sulforhodamine B assay relative to control; assay type: functional; details: read-out: Activity
[7] = tested on: LOX IMVI; test: Cytotoxicity against human LOXIMVI cells assessed as cell growth at 8 nM by sulforhodamine B assay relative to control; assay type: functional; details: read-out: Activity
[8] = tested on: CCRF-CEM; test: Cytotoxicity against human CCRF-CEM cells by sulforhodamine B assay; assay type: functional
Outline: (§1)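 Run at NCI in the DTP 60-cell-line human tumor panel by standard procedure. Compounds were first screened at a single concentration, then tested at five tenfold-spaced concentrations. GI50 is the concentration reducing treated-cell growth to half that of untreated controls; TGI is the concentration completely halting growth.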

[9] = tested on: SF-268; test: Cytotoxicity against human SF268 cells assessed as cell growth at 80 uM by sulforhodamine B assay relative to control; assay type: functional; details: read-out: Activity
[10] = tested on: CCRF-CEM; test: Cytotoxicity against human CCRF-CEM cells assessed as cell growth at 8 nM by sulforhodamine B assay relative to control; assay type: functional; details: read-out: Activity
[11] = tested on: U-251; test: Antitumor activity against human U251 cells xenografted in mouse assessed as tumor cell killing at 2.35 mg/kg, ip qd for 4 days by MTT assay; assay type: functional, organism-based; parameters: dose 2.35 mg/kg
[12] = tested on: UACC-62; test: Antitumor activity against human UACC62 cells xenografted in mouse assessed as tumor cell killing at 2.35 mg/kg, ip qd for 4 days by MTT assay; assay type: functional, organism-based; parameters: dose 2.35 mg/kg
[13] = tested on: DU-145; test: Cytotoxicity against human DU145 cells assessed as cell growth at 80 nM by sulforhodamine B assay relative to control; assay type: functional; details: read-out: Activity
[14] = tested on: NCI-H226; test: Cytotoxicity against human NCI-H226 cells assessed as cell growth at 80 nM by sulforhodamine B assay relative to control; assay type: functional; details: read-out: Activity
[15] = tested on: Mus musculus; test: Acute toxicity in athymic nude mouse assessed as mortality at 200 mg/kg, […] after 19 days; assay type: organism-based; parameters: dose 200 mg/kg, route intraperitoneal; details: in vivo, ip, 456 h
[16] = tested on: OVCAR-5; test: Cytotoxicity against human OVCAR5 cells assessed as cell growth at 800 nM by sulforhodamine B assay relative to control; assay type: functional; details: read-out: Activity
[17] = tested on: SK-OV-3; test: Cytotoxicity against human SKOV3 cells assessed as cell growth at 8 uM by sulforhodamine B assay relative to control; assay type: functional; details: read-out: Activity
[18] = tested on: K562; test: Cytotoxicity against human K562 cells assessed as cell growth at 80 nM by sulforhodamine B assay relative to control; assay type: functional; details: read-out: Activity
[19] = tested on: NCI-H522; test: Antitumor activity against human NCI-H522 cells xenografted in mouse assessed as tumor cell killing at 2.35 mg/kg, ip qd for 4 days by MTT assay; assay type: functional, organism-based; parameters: dose 2.35 mg/kg
[20] = tested on: CCRF-CEM; test: Cytotoxicity against human CCRF-CEM cells assessed as cell growth at 80 nM by sulforhodamine B assay relative to control; assay type: functional; details: read-out: Activity
[21] = tested on: OVCAR-5; test: Antitumor activity against human OVCAR5 cells xenografted in mouse assessed as tumor cell killing at 2.35 mg/kg, ip qd for 4 days by MTT assay; assay type: functional, organism-based; parameters: dose 2.35 mg/kg
[22] = tested on: CCRF-CEM; test: Cytotoxicity against human CCRF-CEM cells assessed as cell growth at 800 nM by sulforhodamine B assay relative to control; assay type: functional; details: read-out: Activity
[23] = tested on: SR; test: Cytotoxicity against human SR cells assessed as cell growth at 8 uM by sulforhodamine B assay relative to control; assay type: functional; details: read-out: Activity
[24] = tested on: MDA-MB-435; test: Antitumor activity against human MDA-MB-435 cells xenografted in mouse assessed as tumor cell killing at 2.35 mg/kg, ip qd for 4 days by MTT assay; assay type: functional, organism-based; parameters: dose 2.35 mg/kg
[25] = tested on: SF-295; test: Antitumor activity against human SF295 cells xenografted in mouse assessed as tumor cell killing at 2.35 mg/kg, ip qd for 4 days by MTT assay; assay type: functional, organism-based; parameters: dose 2.35 mg/kg
[26] = tested on: SF-295; test: Antitumor activity against human SF295 cells xenografted in mouse assessed as tumor cell killing at 3.1 mg/kg, ip qd for 4 days by MTT assay; assay type: functional, organism-based; parameters: dose 3.1 mg/kg
[27] = tested on: CAKI-1; test: Cytotoxicity against human Caki1 cells assessed as cell growth at 800 nM by sulforhodamine B assay relative to control; assay type: functional; details: read-out: Activity
[28] = tested on: CAKI-1; test: Cytotoxicity against human Caki1 cells assessed as cell growth at 8 uM by sulforhodamine B assay relative to control; assay type: functional; details: read-out: Activity
[29] = tested on: U-251; test: Antitumor activity against human U251 cells xenografted in mouse assessed as tumor cell killing at 3.1 mg/kg, ip qd for 4 days by MTT assay; assay type: functional, organism-based; parameters: dose 3.1 mg/kg
[30] = tested on: OVCAR-5; test: Antitumor activity against human OVCAR5 cells xenografted in mouse assessed as tumor cell killing at 3.1 mg/kg, ip qd for 4 days by MTT assay; assay type: functional, organism-based; parameters: dose 3.1 mg/kg
[31] = tested on: UACC-62; test: Antitumor activity against human UACC62 cells xenografted in mouse assessed as tumor cell killing at 3.1 mg/kg, ip qd for 4 days by MTT assay; assay type: functional, organism-based; parameters: dose 3.1 mg/kg
[32] = tested on: NCI-H522; test: Antitumor activity against human NCI-H522 cells xenografted in mouse assessed as tumor cell killing at 3.1 mg/kg, ip qd for 4 days by MTT assay; assay type: functional, organism-based; parameters: dose 3.1 mg/kg
[33] = tested on: CAKI-1; test: Cytotoxicity against human Caki1 cells assessed as cell growth at 80 uM by sulforhodamine B assay relative to control; assay type: functional; details: read-out: Activity
[34] = tested on: MDA-MB-435; test: Antitumor activity against human MDA-MB-435 cells xenografted in mouse assessed as tumor cell killing at 3.1 mg/kg, ip qd for 4 days by MTT assay; assay type: functional, organism-based; parameters: dose 3.1 mg/kg
[35] = tested on: CAKI-1; test: Cytotoxicity against human Caki1 cells assessed as cell growth at 80 nM by sulforhodamine B assay relative to control; assay type: functional; details: read-out: Activity
[36] = tested on: CAKI-1; test: Cytotoxicity against human Caki1 cells assessed as cell growth at 8 nM by sulforhodamine B assay relative to control; assay type: functional; details: read-out: Activity
[37] = tested on: CAKI-1; test: Cytotoxicity against human Caki1 cells by sulforhodamine B assay; assay type: functional; outline: as §1
[38] = read-out: pLC50 (the source's name) (converted)

Q: With `C/C=C1\NC(=O)[C@H](Cc2ccccc2)NC(=O)[C@@H](C(C)C)NC(=O)[C@@H]([C@@H](C)CC)NC(=O)[C@H](NC(=O)[C@H](NC(=O)[C@H](CCCNCc2ccc(N3CCOCC3)cc2)NC(=O)[C@H]2CCCN2C(=O)[C@H](NC(=O)[C@@H](NC(=O)[C@@H](NC(=O)[C@H](NC(=O)CCCC(C)C)C(C)C)[C@@H](C)O)C(C)C)C(C)C)[C@@H](C)CC)[C@@H](C)OC(=O)[C@H](C(C)C)NC1=O` as the compound, how does the growth at 0.08 µM [1] read?
A: 106%

Q: What about the growth at 8 µM [2] of the same compound?
A: 82%

Q: And the growth at 80 µM [3]?
A: -31%

Q: What about the growth at 80 µM [4] of the same compound?
A: -7%

Q: And the growth at 8 µM [5]?
A: -84%

Q: What about the growth at 0.08 µM [6] of the same compound?
A: 103%

Q: And the growth at 0.008 µM [7]?
A: 95%

Q: What about the GI50 [8] of the same compound?
A: 22.9 µM

Q: And the CC50 [8, 38]?
A: > 75.9 µM

Q: What about the TGI ([8]; read-out: pTGI (converted)) of the same compound?
A: 39.8 µM

Q: What about the growth at 80 µM [9] of the same compound?
A: 18%

Q: And the growth at 0.008 µM [10]?
A: 122%

Q: What about the Activity [11] of the same compound?
A: inactive

Q: What about the Activity [12] of the same compound?
A: inactive

Q: And the growth at 0.08 µM [13]?
A: 89%

Q: What about the growth at 0.08 µM [14] of the same compound?
A: 107%

Q: And the Activity [15]?
A: Toxic

Q: And the growth at 0.8 µM [16]?
A: 64%

Q: What about the growth at 8 µM [17] of the same compound?
A: -87%

Q: And the growth at 0.08 µM [18]?
A: 100%

Q: And the Activity [19]?
A: inactive

Q: And the growth at 0.08 µM [20]?
A: 123%

Q: And the Activity [21]?
A: inactive

Q: And the growth at 0.8 µM [22]?
A: 128%

Q: What about the growth at 8 µM [23] of the same compound?
A: 15%

Q: And the Activity [24]?
A: inactive

Q: And the Activity [25]?
A: inactive

Q: `C/C=C1\NC(=O)[C@H](Cc2ccccc2)NC(=O)[C@@H](C(C)C)NC(=O)[C@@H]([C@@H](C)CC)NC(=O)[C@H](NC(=O)[C@H](NC(=O)[C@H](CCCNCc2ccc(F)c(C)c2)NC(=O)[C@H]2CCCN2C(=O)[C@H](NC(=O)[C@@H](NC(=O)[C@@H](NC(=O)[C@H](NC(=O)CCCC(C)C)C(C)C)[C@@H](C)O)C(C)C)C(C)C)[C@@H](C)CC)[C@@H](C)OC(=O)[C@H](C(C)C)NC1=O` was tested. Which growth at 0.08 µM [1] did it give?
A: 89%

Q: What about the Activity [26] of the same compound?
A: inactive

Q: And the growth at 0.8 µM [27]?
A: 103%

Q: What about the growth at 8 µM [28] of the same compound?
A: -86%

Q: What about the Activity [29] of the same compound?
A: inactive

Q: And the Activity [30]?
A: inactive

Q: What about the Activity [31] of the same compound?
A: inactive

Q: What about the growth at 8 µM [5] of the same compound?
A: -95%

Q: What about the growth at 0.08 µM [6] of the same compound?
A: 100%

Q: And the growth at 0.008 µM [7]?
A: 96%

Q: And the Activity [32]?
A: inactive

Q: And the growth at 80 µM [33]?
A: -56%

Q: And the growth at 0.08 µM [13]?
A: 87%

Q: And the growth at 0.08 µM [14]?
A: 109%

Q: And the Activity [34]?
A: inactive

Q: And the Activity [15]?
A: Non-toxic

Q: What about the growth at 0.8 µM [16] of the same compound?
A: 55%

Q: And the growth at 8 µM [17]?
A: -96%

Q: And the growth at 0.08 µM [18]?
A: 106%

Q: And the growth at 0.08 µM [35]?
A: 150%

Q: And the growth at 0.008 µM [36]?
A: 130%

Q: What about the growth at 8 µM [23] of the same compound?
A: -50%

Q: What about the GI50 [37] of the same compound?
A: 1.45 µM

Q: And the CC50 [37, 38]?
A: 4.79 µM

Q: What about the TGI ([37]; read-out: pTGI (converted)) of the same compound?
A: 2.63 µM
